From ChEMBL document CHEMBL2046313, “Discovery and evaluation of a non-Zn chelating, selective matrix metalloproteinase 13 (MMP-13) inhibitor for potential intra-articular treatment of osteoarthritis” (J Med Chem, 2012)

Columns and labels:
Matrilysin = target: T1, Matrilysin (Homo sapiens, UniProt P09237); assay: Inhibition of human recombinant MMP7 using MCA-Pro-Leu-Gly-Leu-Dpa-Ala-Arg-NH2.AcOH as substrate preincubated for 10 mins measured by fluorescence analysis
T1 sequence (P09237 whole entry): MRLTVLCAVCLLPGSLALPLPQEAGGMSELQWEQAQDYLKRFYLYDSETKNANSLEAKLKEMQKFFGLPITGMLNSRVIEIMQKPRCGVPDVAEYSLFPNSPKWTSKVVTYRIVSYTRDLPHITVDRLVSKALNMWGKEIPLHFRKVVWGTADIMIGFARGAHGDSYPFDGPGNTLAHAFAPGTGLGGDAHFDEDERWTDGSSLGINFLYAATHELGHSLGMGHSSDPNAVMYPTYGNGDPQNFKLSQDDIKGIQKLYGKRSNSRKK
In short: (§1)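 Catalytic domains of recombinant human MMPs were assayed with fluorogenic OmniMMP substrate in 50 mM Tris-HCl pH 7.5, 150 mM NaCl, 5 mM CaCl₂, 0.05% Brij-35. Enzyme was 1–10 nM and substrate 4–10 μM, optimized per assay. Enzyme was preincubated 10 min with varying inhibitor concentrations, and IC50 was calculated from runs done at least in duplicate.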

[1] = target: Matrix metalloproteinase-9 (Homo sapiens, UniProt P14780); assay: Inhibition of human recombinant MMP9 using MCA-Pro-Leu-Gly-Leu-Dpa-Ala-Arg-NH2.AcOH as substrate preincubated for 10 mins measured by fluorescence analysis; in short: as §1
Cartilage tissue = assay: Inhibition of collagen degradation in bovine articular cartilage assessed as inhibition of interlukein-1alpha/oncostatin M-induced C1,C2 release measured after 11 days by ELISA; format: functional, tissue-based; conditions: Bos taurus, 264 h
In short: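 Freshly isolated bovine articular cartilage pieces (~3 mm²) were stimulated with 5 ng/mL IL-1α plus 50 ng/mL OSM, with or without compound, for 11 days. Medium was refreshed twice weekly. Collagen degradation products in the conditioned medium were quantified by C1,2C ELISA.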

[2] = target: Macrophage metalloelastase (Homo sapiens, UniProt P39900); assay: Inhibition of human recombinant MMP12 using MCA-Pro-Leu-Gly-Leu-Dpa-Ala-Arg-NH2.AcOH as substrate preincubated for 10 mins measured by fluorescence analysis; in short: as §1
[3] = target: Matrix metalloproteinase-14 (Homo sapiens, UniProt P50281); assay: Inhibition of human recombinant MMP14 using MCA-Pro-Leu-Gly-Leu-Dpa-Ala-Arg-NH2.AcOH as substrate preincubated for 10 mins measured by fluorescence analysis; in short: as §1
Interstitial collagenase = target: T2, Interstitial collagenase (Homo sapiens, UniProt P03956); assay: Inhibition of human recombinant MMP1 using MCA-Pro-Leu-Gly-Leu-Dpa-Ala-Arg-NH2.AcOH as substrate preincubated for 10 mins measured by fluorescence analysis; in short: as §1
T2 sequence (P03956 whole entry): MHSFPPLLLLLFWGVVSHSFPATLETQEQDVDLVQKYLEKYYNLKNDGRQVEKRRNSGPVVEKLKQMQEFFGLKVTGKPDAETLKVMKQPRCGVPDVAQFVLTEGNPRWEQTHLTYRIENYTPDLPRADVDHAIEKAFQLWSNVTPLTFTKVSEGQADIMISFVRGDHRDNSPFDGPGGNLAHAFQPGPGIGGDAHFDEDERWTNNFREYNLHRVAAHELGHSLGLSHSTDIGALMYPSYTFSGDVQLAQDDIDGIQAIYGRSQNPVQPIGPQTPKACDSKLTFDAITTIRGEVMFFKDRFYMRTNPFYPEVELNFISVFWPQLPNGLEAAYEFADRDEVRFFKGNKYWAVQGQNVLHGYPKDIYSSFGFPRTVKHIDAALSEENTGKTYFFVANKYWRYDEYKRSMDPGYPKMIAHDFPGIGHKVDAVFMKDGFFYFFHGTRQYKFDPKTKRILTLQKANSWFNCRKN

[4] = target: 72 kDa type IV collagenase (Homo sapiens, UniProt P08253); assay: Inhibition of human recombinant MMP2 using MCA-Pro-Leu-Gly-Leu-Dpa-Ala-Arg-NH2.AcOH as substrate preincubated for 10 mins measured by fluorescence analysis; in short: as §1
Neutrophil collagenase = Neutrophil collagenase (Homo sapiens, UniProt P22894); assay: Inhibition of human recombinant MMP8 using MCA-Pro-Leu-Gly-Leu-Dpa-Ala-Arg-NH2.AcOH as substrate preincubated for 10 mins measured by fluorescence analysis; in short: as §1
[5] = target: T3, A disintegrin and metalloproteinase with thrombospondin motifs 4 (Homo sapiens, UniProt O75173); assay: Inhibition of human recombinant aggrecanase 1 using aggrecan-IGD as substrate measured after 15 mins by ELISA
T3 sequence (O75173 whole entry): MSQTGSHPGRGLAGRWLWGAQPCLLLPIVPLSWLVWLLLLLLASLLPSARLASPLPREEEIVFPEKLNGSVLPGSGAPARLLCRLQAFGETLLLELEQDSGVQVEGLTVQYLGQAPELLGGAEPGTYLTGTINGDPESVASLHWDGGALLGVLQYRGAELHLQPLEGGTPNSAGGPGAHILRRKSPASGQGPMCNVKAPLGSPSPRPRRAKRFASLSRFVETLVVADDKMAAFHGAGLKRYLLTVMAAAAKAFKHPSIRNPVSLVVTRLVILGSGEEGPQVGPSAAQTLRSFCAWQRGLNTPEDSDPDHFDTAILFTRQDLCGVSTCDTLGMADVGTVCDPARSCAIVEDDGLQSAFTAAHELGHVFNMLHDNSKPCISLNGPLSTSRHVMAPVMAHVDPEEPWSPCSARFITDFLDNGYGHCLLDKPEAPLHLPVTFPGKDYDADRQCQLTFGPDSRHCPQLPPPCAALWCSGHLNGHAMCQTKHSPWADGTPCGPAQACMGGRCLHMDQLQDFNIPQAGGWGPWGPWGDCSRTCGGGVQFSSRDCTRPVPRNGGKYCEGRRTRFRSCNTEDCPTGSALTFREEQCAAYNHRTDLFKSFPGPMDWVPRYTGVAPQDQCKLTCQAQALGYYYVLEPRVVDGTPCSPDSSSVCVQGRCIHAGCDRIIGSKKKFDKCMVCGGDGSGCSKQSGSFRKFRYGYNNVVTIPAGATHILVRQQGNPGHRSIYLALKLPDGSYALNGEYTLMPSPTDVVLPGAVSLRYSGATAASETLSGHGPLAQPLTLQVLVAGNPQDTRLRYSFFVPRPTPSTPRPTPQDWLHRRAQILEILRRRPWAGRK
In short: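 Aggrecanase-1 was run in 50 mM Tris-HCl pH 7.5, 150 mM NaCl, 5 mM CaCl₂, 0.05% Brij-35, with 100 nM recombinant human aggrecan interglobular domain as substrate, for 15 min at 37 °C. The reaction was stopped with EDTA, and ARGSVIL neoepitopes were quantified by ELISA.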

Collagenase 3 = Collagenase 3 (Homo sapiens, UniProt P45452); assay: Inhibition of human recombinant MMP13 using MCA-Pro-Cha-Gly-Nva-His-Ala-Dpa-NH2 as substrate preincubated for 10 mins measured by fluorescence analysis
In short: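 Catalytic domain of recombinant human MMP-13 was assayed with fluorogenic substrate in 50 mM Tris-HCl pH 7.5, 150 mM NaCl, 5 mM CaCl₂, 0.05% Brij-35. Enzyme was 1–10 nM and substrate 4–10 μM. It was preincubated 10 min with varying inhibitor concentrations, and IC50 came from at least duplicate runs.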

Rattus norvegicus [6] = species: Rattus norvegicus; assay: Chondroprotective activity in Sprague-Dawley rat cartilage assessed as inhibition of MMP13-mediated C1,C2 release at 0.5 mg/joint, ia measured on day 14 by ELISA; format: functional
In short: (§2)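 Male Sprague-Dawley rats (175−200 g, three per group) received one IA injection of 50 μL PBS holding 10 mg/mL suspension (sonicated, vortexed) into right knee. They were killed at 1, 7, 14 or 21 days, and tibial cartilage was collected. Cartilage was then challenged with 10 μg/mL APMA-activated human MMP-13 for 24 h at 37 °C in Tris pH 7.5. The reaction was stopped with 10 mM EDTA, and released C1,2C was measured by ELISA. Vehicle cartilage incubated with or without MMP-13 defined 100% and 0%.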

[7] = target: Disintegrin and metalloproteinase domain-containing protein 17 (Homo sapiens, UniProt P78536); assay: Inhibition of human recombinant TACE using MCA-Pro-Leu-Ala-Gln-Ala-Val-Dpa-Arg-Ser-Ser-Ser-Arg-NH2 as substrate preincubated for 10 mins measured by fluorescence analysis
In short: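 Recombinant human TACE was assayed with its fluorogenic peptide substrate in 25 mM Tris-HCl pH 9, 1.25 μM Zn(OAc)₂, 0.005% Brij-35. Enzyme was 1–10 nM and substrate 4–10 μM. Enzyme was preincubated 10 min with varying inhibitor concentrations, and IC50 came from at least duplicate runs.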

Rattus norvegicus [8] = species: Rattus norvegicus; assay: Chondroprotective activity in Sprague-Dawley rat cartilage assessed as inhibition of MMP13-mediated C1,C2 release at 0.5 mg/joint, ia measured on day 7 by ELISA; format: functional; in short: as §2
Stromelysin-1 = Stromelysin-1 (Homo sapiens, UniProt P08254); assay: Inhibition of human recombinant MMP3 using MCAArg-Pro-Lys-Pro-Val-Glu-Nva-Trp-Arg-Lys(DNP)-NH2 as substrate preincubated for 10 mins measured by fluorescence analysis
In short: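 Catalytic domain of recombinant human MMP-3 was assayed with NFF-3 fluorogenic substrate in 50 mM MES pH 6.0, 10 mM CaCl₂, 0.05% Brij-35. Enzyme was 1–10 nM and substrate 4–10 μM. Enzyme was preincubated 10 min with varying inhibitor concentrations, and IC50 came from at least duplicate runs.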

Rattus norvegicus [9] = species: Rattus norvegicus; assay: Chondroprotective activity in Sprague-Dawley rat cartilage assessed as inhibition of MMP13-mediated C1,C2 release at 0.5 mg/joint, ia measured after 24 hrs by ELISA; format: functional; in short: as §2

Sequence of Stromelysin-1 (P08254 whole entry, the tested form may be a part): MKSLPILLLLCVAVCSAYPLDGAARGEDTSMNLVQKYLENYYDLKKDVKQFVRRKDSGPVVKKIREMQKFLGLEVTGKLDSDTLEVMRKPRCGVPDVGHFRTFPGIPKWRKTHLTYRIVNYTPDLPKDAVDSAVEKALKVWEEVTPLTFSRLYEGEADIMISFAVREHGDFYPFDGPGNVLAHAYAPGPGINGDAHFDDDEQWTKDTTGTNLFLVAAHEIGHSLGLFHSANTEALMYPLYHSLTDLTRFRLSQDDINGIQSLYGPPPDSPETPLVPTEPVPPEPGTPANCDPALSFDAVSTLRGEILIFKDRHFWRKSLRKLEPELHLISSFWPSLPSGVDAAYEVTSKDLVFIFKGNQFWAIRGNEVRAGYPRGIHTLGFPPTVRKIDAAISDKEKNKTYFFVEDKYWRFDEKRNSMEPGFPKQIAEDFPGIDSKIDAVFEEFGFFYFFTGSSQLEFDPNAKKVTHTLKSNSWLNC
Sequence of 72 kDa type IV collagenase (P08253 whole entry): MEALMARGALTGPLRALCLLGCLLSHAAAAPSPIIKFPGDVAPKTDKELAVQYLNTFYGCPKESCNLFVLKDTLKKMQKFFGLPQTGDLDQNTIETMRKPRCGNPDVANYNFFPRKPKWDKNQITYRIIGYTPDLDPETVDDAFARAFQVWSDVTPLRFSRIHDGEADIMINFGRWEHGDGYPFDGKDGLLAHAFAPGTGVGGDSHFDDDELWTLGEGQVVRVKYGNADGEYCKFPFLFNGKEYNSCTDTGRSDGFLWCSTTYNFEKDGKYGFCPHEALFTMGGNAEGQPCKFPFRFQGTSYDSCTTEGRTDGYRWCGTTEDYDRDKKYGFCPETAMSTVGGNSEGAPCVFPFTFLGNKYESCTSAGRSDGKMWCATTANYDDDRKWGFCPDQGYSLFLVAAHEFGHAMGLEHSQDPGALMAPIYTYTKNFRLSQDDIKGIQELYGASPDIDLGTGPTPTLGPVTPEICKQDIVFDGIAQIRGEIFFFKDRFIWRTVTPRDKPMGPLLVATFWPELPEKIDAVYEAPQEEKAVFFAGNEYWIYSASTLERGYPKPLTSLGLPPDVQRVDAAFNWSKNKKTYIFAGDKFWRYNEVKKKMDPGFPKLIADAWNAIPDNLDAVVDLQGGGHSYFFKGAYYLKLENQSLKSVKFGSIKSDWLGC
Sequence of Matrix metalloproteinase-9 (P14780 whole entry): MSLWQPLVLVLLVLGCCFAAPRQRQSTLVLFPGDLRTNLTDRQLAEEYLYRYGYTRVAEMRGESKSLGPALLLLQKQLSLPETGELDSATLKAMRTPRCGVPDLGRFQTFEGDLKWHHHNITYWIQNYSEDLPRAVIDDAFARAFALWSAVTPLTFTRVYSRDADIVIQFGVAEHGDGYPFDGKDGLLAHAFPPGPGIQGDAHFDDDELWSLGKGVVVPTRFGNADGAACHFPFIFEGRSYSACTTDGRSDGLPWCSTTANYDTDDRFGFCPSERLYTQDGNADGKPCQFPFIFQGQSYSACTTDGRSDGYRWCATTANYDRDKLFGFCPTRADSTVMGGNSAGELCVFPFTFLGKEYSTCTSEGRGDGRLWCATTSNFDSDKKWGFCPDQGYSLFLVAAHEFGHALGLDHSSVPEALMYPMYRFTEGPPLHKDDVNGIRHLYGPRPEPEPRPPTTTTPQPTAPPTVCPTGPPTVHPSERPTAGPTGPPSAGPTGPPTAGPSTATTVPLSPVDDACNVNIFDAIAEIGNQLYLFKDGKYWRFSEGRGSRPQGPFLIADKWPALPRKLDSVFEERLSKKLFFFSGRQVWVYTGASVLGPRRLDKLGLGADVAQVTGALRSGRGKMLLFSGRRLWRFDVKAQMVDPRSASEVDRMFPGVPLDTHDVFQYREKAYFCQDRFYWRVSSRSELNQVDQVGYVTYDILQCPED
Sequence of Disintegrin and metalloproteinase domain-containing protein 17 (P78536 whole entry, the tested form may be a part): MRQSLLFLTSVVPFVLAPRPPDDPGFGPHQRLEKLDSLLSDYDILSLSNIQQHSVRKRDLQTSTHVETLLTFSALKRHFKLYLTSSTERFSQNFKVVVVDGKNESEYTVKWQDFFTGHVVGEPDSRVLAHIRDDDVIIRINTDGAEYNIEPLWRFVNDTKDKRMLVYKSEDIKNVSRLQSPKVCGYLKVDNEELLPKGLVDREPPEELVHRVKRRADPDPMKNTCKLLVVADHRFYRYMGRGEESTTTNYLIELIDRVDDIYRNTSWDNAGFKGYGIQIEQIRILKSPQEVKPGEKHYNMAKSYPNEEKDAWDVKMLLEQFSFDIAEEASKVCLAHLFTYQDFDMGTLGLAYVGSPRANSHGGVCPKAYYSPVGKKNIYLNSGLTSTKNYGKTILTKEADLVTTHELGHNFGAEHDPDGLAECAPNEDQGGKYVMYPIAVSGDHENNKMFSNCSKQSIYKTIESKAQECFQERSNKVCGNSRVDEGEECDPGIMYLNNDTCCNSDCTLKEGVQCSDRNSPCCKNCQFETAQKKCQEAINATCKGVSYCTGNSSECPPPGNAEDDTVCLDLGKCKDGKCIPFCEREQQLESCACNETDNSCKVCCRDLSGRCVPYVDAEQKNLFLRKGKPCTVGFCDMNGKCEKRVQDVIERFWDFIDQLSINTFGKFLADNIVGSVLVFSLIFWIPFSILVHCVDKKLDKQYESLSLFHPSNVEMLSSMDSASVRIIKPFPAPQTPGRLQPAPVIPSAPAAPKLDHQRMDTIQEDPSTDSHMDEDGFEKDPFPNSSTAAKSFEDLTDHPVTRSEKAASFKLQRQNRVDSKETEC
Sequence of Macrophage metalloelastase (P39900 whole entry): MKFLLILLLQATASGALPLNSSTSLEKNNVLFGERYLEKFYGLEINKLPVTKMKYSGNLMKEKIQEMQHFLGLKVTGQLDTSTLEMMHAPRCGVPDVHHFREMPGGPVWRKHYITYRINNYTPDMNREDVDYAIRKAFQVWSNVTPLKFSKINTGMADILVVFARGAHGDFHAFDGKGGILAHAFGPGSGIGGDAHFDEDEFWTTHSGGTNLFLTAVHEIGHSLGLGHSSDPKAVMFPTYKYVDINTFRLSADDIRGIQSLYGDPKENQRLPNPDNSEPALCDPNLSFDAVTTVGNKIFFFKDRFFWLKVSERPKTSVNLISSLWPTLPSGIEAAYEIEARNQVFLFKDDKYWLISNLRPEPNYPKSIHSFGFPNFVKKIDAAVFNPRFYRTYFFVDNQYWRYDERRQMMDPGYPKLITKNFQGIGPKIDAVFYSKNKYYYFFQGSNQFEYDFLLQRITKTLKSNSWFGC
Sequence of Neutrophil collagenase (P22894 whole entry): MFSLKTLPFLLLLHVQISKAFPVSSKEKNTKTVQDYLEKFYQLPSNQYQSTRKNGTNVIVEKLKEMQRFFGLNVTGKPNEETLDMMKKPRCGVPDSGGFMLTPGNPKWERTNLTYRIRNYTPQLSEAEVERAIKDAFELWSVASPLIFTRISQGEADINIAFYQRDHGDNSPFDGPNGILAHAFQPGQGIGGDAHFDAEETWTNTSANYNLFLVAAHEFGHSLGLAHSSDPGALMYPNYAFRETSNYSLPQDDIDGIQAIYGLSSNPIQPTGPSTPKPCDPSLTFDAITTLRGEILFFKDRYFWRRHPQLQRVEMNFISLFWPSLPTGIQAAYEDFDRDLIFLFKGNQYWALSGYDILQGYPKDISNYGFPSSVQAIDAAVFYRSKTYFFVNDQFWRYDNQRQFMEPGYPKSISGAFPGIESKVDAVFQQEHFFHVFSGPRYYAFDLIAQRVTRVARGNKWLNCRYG

IC50 (Matrilysin): > 20 µM
IC50 [1]: > 20 µM
IC50 (Cartilage tissue): 5 nM
IC50 [2]: > 20 µM
IC50 [3]: > 20 µM
IC50 (Interstitial collagenase): > 20 µM
IC50 [4]: > 20 µM
IC50 (Neutrophil collagenase): > 20 µM
IC50 [5]: 7 µM
IC50 (Collagenase 3): 1.3 nM
IC50 [7]: > 20 µM
IC50 (Stromelysin-1): 15 µM
Structure (SMILES): Cc1c(C(=O)O)ccc2c1CC[C@@H]2NC(=O)c1cc(C(=O)NCc2ccc(F)c(C(F)(F)F)c2)nc2c(F)cnn12
inhibition (INH) (Rattus norvegicus [6]): 0%
inhibition (INH) (Rattus norvegicus [8]): 60%
inhibition (INH) (Rattus norvegicus [9]): 95%
